Test results as given in ChEMBL document CHEMBL1125317, “3-Hydroxy-3-methylglutaryl-coenzyme A reductase inhibitors. 9. The synthesis and biological evaluation of novel simvastatin analogs” (J Med Chem, 1992).

Experiments:
Canis familiaris = assay: Compound tested […] for % change of plasma cholesterol in cholestyramine-primed dogs after oral administration at 4 mg/kg; type: functional, Canis lupus familiaris
Rattus norvegicus = assay: […] acute inhibition of [14C]cholesterol synthesis in the rat post peroral administration of the test compound at 0.45 mg/kg; type: functional; details: route oral
How it was run: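 Rats given a single oral dose of 0.45 mg/kg; [14C]acetate incorporation into cholesterol measured 1 h after dosing as index of acute cholesterol synthesis inhibition.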

[1] = biological target: T1, 3-hydroxy-3-methylglutaryl-coenzyme A reductase (Homo sapiens, UniProt P04035); assay: The compound was tested in vitro for inhibitory activity against HMG-CoA reductase
T1 sequence (P04035 whole entry): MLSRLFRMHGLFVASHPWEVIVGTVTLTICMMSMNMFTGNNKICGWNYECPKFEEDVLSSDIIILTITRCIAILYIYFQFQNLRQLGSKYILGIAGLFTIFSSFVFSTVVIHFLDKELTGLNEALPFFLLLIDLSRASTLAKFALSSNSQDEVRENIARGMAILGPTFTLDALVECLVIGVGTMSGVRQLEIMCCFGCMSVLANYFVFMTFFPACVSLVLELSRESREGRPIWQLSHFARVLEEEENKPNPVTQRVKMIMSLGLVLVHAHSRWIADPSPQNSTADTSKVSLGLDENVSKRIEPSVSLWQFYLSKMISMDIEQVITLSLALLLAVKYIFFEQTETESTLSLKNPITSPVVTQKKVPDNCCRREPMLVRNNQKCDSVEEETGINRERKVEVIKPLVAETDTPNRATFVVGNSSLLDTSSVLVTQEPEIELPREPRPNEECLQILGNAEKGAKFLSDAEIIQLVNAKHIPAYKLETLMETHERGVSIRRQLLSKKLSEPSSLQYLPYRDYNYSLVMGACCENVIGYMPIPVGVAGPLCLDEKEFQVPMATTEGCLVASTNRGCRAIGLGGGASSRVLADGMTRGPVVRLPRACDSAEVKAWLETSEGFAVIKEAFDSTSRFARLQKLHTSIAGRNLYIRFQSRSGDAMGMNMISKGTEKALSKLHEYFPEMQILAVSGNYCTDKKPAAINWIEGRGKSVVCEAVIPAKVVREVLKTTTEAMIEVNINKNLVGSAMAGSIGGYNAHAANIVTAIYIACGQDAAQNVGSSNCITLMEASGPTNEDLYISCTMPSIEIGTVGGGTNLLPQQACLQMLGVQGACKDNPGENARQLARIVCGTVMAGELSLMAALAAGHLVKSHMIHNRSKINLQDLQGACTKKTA

## CC[C@H](C)C(=O)O[C@H]1C[C@@H](C)C=C2C=C[C@H](C)[C@H](CC[C@@H]3C[C@@H](O)CC(=O)O3)C21 (some centres undefined)
Canis familiaris
  Change: -42%
Rattus norvegicus
  Change: -55%

## CCC(C)(C)C(=O)O[C@H]1C[C@@H](C)C=C2C=C[C@H](C)[C@H](CC[C@@H]3C[C@@H](O)CC(=O)O3)C21 (some centres undefined)
Canis familiaris
  Change: -60%
Rattus norvegicus
  Change: -65%

## CCC(C)(C)C(=O)O[C@@H]1C2C(=C[C@H](C)[C@@H]1O)C=C[C@H](C)[C@@H]2CC[C@@H]1C[C@@H](O)CC(=O)O1 (some centres undefined)
Canis familiaris
  Change: -36%
Rattus norvegicus
  Change: -45%

## CCC(C)(C)C(=O)O[C@@H]1C2C(=C[C@H](C)[C@H]1[C@@H](O)c1ccccc1)C=C[C@H](C)[C@@H]2CC[C@@H]1C[C@@H](O)CC(=O)O1 (some centres undefined)
Canis familiaris
  Change: -31%
Rattus norvegicus
  Change: -25%

## CCC(C)(C)C(=O)O[C@@H]1C2C(=C[C@H](C)[C@H]1[C@H](C)O)C=C[C@H](C)[C@@H]2CC[C@@H]1C[C@@H](O)CC(=O)O1 (some centres undefined)
Canis familiaris
  Change: -32%
Rattus norvegicus
  Change: -28%

## CCC(C)(C)C(=O)O[C@@H]1C2C(=C[C@H](C)[C@H]1CO)C=C[C@H](C)[C@@H]2CC[C@@H]1C[C@@H](O)CC(=O)O1 (some centres undefined)
Canis familiaris
  Change: 0%
[1]
  IC50: 10.8 nM
Rattus norvegicus
  Change: -69%

## CC[C@H](C)C(=O)O[C@H]1CCC=C2C=C[C@H](C)[C@H](CC[C@@H]3C[C@@H](O)CC(=O)O3)[C@H]21 [MEVASTATIN]
[1]
  IC50: 28.4 nM
